Laboratory results: article PMC3799977 (Toxicology and applied pharmacology, 2012)

Tests used:
[1] = biological target: T1, mouse RORγ (Mus musculus, UniProt P51450); experiment: CHO-K1 cell-based RORγ reporter gene assay; conditions: for RIC20 (20% relative inhibitory concentration), RORγ assay: inverse agonistic activity, CHO-K1 cells, 24 hr; for ROR activity (RORγ): data not shown
T1 sequence (P51450 1-516): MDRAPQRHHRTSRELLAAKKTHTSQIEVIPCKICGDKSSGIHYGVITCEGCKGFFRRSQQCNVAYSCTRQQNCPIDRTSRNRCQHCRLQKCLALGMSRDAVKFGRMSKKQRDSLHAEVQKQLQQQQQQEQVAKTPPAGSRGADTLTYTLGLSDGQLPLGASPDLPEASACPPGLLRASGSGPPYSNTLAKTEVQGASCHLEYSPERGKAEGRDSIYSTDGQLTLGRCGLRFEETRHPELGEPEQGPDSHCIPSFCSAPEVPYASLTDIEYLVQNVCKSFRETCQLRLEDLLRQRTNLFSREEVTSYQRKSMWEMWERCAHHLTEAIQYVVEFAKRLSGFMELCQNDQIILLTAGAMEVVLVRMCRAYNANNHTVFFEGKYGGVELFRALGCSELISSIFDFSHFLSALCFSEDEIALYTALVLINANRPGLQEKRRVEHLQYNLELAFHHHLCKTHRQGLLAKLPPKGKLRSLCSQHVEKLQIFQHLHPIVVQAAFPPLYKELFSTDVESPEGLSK

[2] = biological target: T2, mouse RORα (Mus musculus, UniProt P51448); experiment: CHO-K1 cell-based RORα reporter gene assay; conditions: for RORα inverse agonistic activity (in words): Fig. 2A; for RIC20 (20% relative inhibitory concentration), RORα assay: inverse agonistic activity, CHO-K1 cells, 24 hr; for ROR activity (RORα): data not shown
T2 sequence (P51448 1-467 isoform P51448-2): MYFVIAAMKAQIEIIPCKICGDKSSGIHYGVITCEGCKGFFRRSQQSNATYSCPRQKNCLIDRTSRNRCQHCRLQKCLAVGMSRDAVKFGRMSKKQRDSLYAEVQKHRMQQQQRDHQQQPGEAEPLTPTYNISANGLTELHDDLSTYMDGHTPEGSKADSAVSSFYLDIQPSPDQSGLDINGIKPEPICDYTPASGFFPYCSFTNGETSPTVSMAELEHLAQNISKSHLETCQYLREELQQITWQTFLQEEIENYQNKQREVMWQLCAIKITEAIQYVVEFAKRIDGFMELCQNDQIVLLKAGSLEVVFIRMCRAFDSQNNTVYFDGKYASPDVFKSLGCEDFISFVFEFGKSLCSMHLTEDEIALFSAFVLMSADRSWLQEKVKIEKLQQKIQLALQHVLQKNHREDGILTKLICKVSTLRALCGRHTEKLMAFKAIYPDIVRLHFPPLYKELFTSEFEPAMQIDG

[3] = system: IL-17A mRNA expression in mouse T lymphoma EL4 cells; experiment: IL-17A mRNA expression in EL4 cells; type: cell-based; conditions: 6 h; for IL-17 gene expression, dose dependence: PMA/ionomycin-stimulated EL4 cells, 1, 3, 10 or 30 μM; for IL-17 mRNA expression, real-time PCR: highest dose 30 μM
Procedure, shortened: (§1)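 EL4 cells were plated at 2 × 10^6 cells/ml in RPMI-1640 with 10% FBS. Next day they were stimulated with PMA (5 ng/ml) plus ionomycin (1 μM) and given vehicle or 1, 3, 10 or 30 μM test compound at 37°C for 6 h. TRIzol RNA was reverse-transcribed and TaqMan real-time PCR run, normalized to β-actin. Results were expressed relative to stimulated vehicle (=1), mean ± SD, three experiments.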

[4] = system: CHO-K1 cells; experiment: Cytotoxicity check by β-galactosidase activity in the reporter gene assays; type: cell-based, Chinese hamster; conditions: highest dose (30 μM)
[5] = system: IL-17A mRNA expression in EL4/shNC cells; experiment: IL-17A mRNA expression in control shRNA EL4/shNC cells; type: cell-based, mouse; conditions: 10 μM, PMA/ionomycin
[6] = system: IL-17A mRNA expression in EL4/shRorac cells; experiment: IL-17A mRNA expression in RORα/γ-knockdown EL4/shRorac cells; type: cell-based, mouse; conditions: 10 μM, PMA/ionomycin, RORα/γ double knockdown
Procedure, shortened: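 EL4/shRorac, a stable RORα/RORγ double-knockdown clone, was made by electroporating a GFP/Neo U6 vector carrying Rora and Rorc shRNAs, then selecting in G418. EL4/shNC (nonsilencing shRNA) served as control. Cells received 10 μM test compound with or without PMA/ionomycin. IL-17 mRNA was measured by real-time RT-PCR, normalized to β-actin, and expressed relative to stimulated vehicle-treated EL4/shNC (=1). Mean ± SD, three experiments.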

[7] = system: RORγ mRNA expression in EL4 cells; experiment: RORγ mRNA expression in PMA/ionomycin-stimulated EL4 cells; type: cell-based, mouse; conditions: 6 h
[8] = system: RORα mRNA expression in EL4 cells; experiment: RORα mRNA expression in PMA/ionomycin-stimulated EL4 cells; type: cell-based, mouse; conditions: 6 h
Procedure, shortened: as §1

[9] = biological target: RORα; conditions: read-out: Ki, binding to RORα; ref Kumar et al. (2010); cited from earlier work
[10] = PMA/ionomycin-stimulated EL4 cells
[11] = PMA/ionomycin-stimulated EL4 cells, 10 μM

Structure (SMILES)	RIC20 (20% relative inhibitory concentration), RORγ assay [1]	RORα inverse agonistic activity (in words) [2]	RIC20 (20% relative inhibitory concentration), RORα assay [2]	IL-17 gene expression, dose dependence [3]	ROR activity (RORγ) [1]	ROR activity (RORα) [2]	IL-17A mRNA expression, real-time PCR [3, 11]	also measured
C=CCOC(Cn1ccnc1)c1ccc(Cl)cc1Cl (stereo not drawn) [Imazalil]	29 µM	did not show almost any inverse agonistic activity	> 30 µM	inhibit IL-17 gene expression in a dose-dependent manner	–	–	–	IL-17 mRNA expression, real-time PCR [3, 10]: significantly suppressed IL-17 mRNAs
CC(C)(C)C(=O)C(Oc1ccc(Cl)cc1)n1cncn1 (stereo not drawn) [triadimefon]	–	–	–	–	inactive	inactive	–	–
CCCOC/C(=N\c1ccc(Cl)cc1C(F)(F)F)n1ccnc1 [Triflumizole]	–	weak RORα inverse agonists	–	inhibit IL-17 gene expression in a dose-dependent manner	–	–	significantly inhibited	–
CCCCC(O)(Cn1cncn1)c1ccc(Cl)cc1Cl (stereo not drawn) [Hexaconazole]	3.2 µM	weak RORα inverse agonists	21 µM	inhibit IL-17 gene expression in a dose-dependent manner	–	–	significantly inhibited	–
CCCC1COC(Cn2cncn2)(c2ccc(Cl)cc2Cl)O1 (stereo not drawn) [propiconazole]	–	–	–	–	inactive	inactive	–	–
Clc1ccc(CSC(Cn2cncn2)=Nc2ccc(Cl)cc2Cl)cc1 [Imibenconazole]	3.3 µM	weak RORα inverse agonists	10 µM	inhibit IL-17 gene expression in a dose-dependent manner	–	–	strongly suppressed IL-17A mRNA expression	cytotoxic effects based on β-galactosidase activity [4]: except for the highest dose (30 μM); IL-17A mRNA expression in EL4/shNC cells [5]: showed inhibitory effects on IL-17A mRNA expression; IL-17 mRNA expression in EL4/shRorac cells [6]: also suppressed IL-17 mRNA expression
O=S(=O)(c1ccccc1)N(CC(F)(F)F)c1ccc(C(O)(C(F)(F)F)C(F)(F)F)cc1 [T0901317, N-(2,2,2-trifluoroethyl)-N-[4-(2,2,2-trifluoro-1-hydroxy-1-trifluoromethyl-ethyl)-phenyl]-benzene sulfonamide, reference compound]	–	weak RORα inverse agonists	–	–	–	–	–	cytotoxic effects based on β-galactosidase activity [4]: except for the highest dose (30 μM); IL-17A mRNA expression in EL4/shNC cells [5]: showed inhibitory effects on IL-17A mRNA expression; RORα agonistic activity ([2]; CHO cell-based reporter gene assay): didn’t show any RORα/γ agonistic activity; IL-17 mRNA expression in EL4/shRorac cells [6]: also suppressed IL-17 mRNA expression; RORγ mRNA expression [7]: did not affect; IL-17A mRNA expression, qualitative RT-PCR ([3]; PMA/ionomycin-stimulated EL4 cells, 0.1, 1, 10 μM, Fig. 4A): inhibited IL-17A mRNA expression in a dose-dependent manner; IL-17A mRNA expression, real-time PCR ([3]; PMA/ionomycin-stimulated EL4 cells, 0.1, 1, and 10 μM): significantly inhibited IL-17A mRNA expression; IL-17A gene expression in non-stimulated EL4 cells ([3]; no PMA/ionomycin stimulation, qualitative RT-PCR): neither T0901317 nor the vehicle induced the expression of IL-17A gene; RORα mRNA expression [8]: did not affect; Ki [9]: […]
CCCN(CCOc1c(Cl)cc(Cl)cc1Cl)C(=O)n1ccnc1 [prochloraz]	–	–	–	–	inactive	inactive	–	–
FC(F)C(F)(F)OCC(Cn1cncn1)c1ccc(Cl)cc1Cl (stereo not drawn) [Tetraconazole]	15 µM	did not show almost any inverse agonistic activity	> 30 µM	inhibit IL-17 gene expression in a dose-dependent manner	–	–	–	IL-17 mRNA expression, real-time PCR [3, 10]: significantly suppressed IL-17 mRNAs
CC(C)(C)C(O)C(Oc1ccc(-c2ccccc2)cc1)n1cncn1 (stereo not drawn) [bitertanol]	–	–	–	–	inactive	inactive	–	–
